Data set [1] relates to Trypanosoma cruzi. In words: Potentiation of benznidazole-induced trypanopcidal activity against Trypanosoma cruzi Y epimastigotes at 20 uM after 72 hrs by Neubauer chamber or MTS dye based assay. The class given is functional. In outline: (§1)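 Epimastigotes were treated with 30 µM benznidazole alone or with 20 µM polyamine conjugate, for up to 96 h at 28 °C. Parasites were counted (Neubauer or MTS) at 24, 48, 72 and 96 h. Potentiation is the fold change in benznidazole potency with versus without the conjugate.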
(In general: Tetrazolium dyes change colour on reduction, which living cells bring about.)

Data set [2] has as its system Trypanosoma cruzi. As to the kind of experiment: Potentiation of benznidazole-induced trypanopcidal activity against Trypanosoma cruzi Y epimastigotes at 20 uM after 96 hrs by Neubauer chamber or MTS dye based assay. The data set is classed as functional. In outline:
as §1

In data set [3] the test system is Trypanosoma cruzi. In words: Trypanopcidal activity against Trypanosoma cruzi Y trypamastigotes infected in African green monkey Vero cells treated for 5 days by Neubauer chamber or MTS dye based assay. The data set is classed as functional, organism-based. Conditions: 120 h. Put shortly: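 VERO cells infected with trypomastigotes were exposed to compound at 0–2.5 µM for five days. Trypomastigote burst was scored after six days of infection. IC50 was obtained by nonlinear regression of dose-response.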

Data set [4] deals with T1, Putative amino acid permease/transporter (Trypanosoma cruzi, UniProt D5FGE8).
T1 sequence (D5FGE8 whole entry): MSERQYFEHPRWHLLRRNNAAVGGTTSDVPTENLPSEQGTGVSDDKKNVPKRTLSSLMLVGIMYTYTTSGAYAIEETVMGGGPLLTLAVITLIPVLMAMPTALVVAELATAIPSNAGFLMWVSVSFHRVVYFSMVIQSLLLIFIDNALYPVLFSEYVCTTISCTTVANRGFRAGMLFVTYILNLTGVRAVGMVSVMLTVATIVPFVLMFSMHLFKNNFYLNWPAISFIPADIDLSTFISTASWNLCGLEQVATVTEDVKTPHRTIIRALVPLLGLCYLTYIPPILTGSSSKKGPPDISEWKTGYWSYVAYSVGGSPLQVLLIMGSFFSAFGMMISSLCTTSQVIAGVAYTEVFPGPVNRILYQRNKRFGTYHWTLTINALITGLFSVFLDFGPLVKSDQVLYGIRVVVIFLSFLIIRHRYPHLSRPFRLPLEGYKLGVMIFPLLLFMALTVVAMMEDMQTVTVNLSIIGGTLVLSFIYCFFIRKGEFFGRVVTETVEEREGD
As to the kind of experiment: Inhibition of Trypanosoma cruzi Y epimastigotes PAT assessed as reduction in [3H]--spermidine uptake after 10 mins by liquid scintillation counting method. Put shortly: (§2)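 Y-strain epimastigotes from BHT culture were washed twice in PBS. 10^7 cells in PBS-2% glucose were given [3H]-putrescine (5 µM) or [3H]-spermidine (15 µM), 0.4 µCi, with inhibitor at 0–30 µM, later narrowed. Incubation was 10 min at 28 °C or 37 °C, stopped with ice-cold buffer and washed; pellets went to scintillation counting. Nonspecific uptake was taken with a 100-fold molar excess of substrate. IC50 was fit by nonlinear regression.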

Data set [5] has as its system Trypanosoma cruzi. In words: Potentiation of benznidazole-induced trypanopcidal activity against Trypanosoma cruzi Y epimastigotes at 20 uM after 24 hrs by Neubauer chamber or MTS dye based assay. The data set is classed as functional. Put shortly: as §1
The target of data set [6] is T2, Putative amino acid permease/transporter (Trypanosoma cruzi) (UniProt D5FGE8).
T2 sequence (whole entry): T1 sequence (D5FGE8 whole entry)
In words: Inhibition of Trypanosoma cruzi Y epimastigotes PAT assessed as reduction in [3H]--spermidine uptake up to 30 uM after 10 mins by liquid scintillation counting method. In outline:
as §2

Data set [7] concerns Trypanosoma cruzi. As to the kind of experiment: Ratio of IC50 for Trypanosoma cruzi Y epimastigotes to IC50 for Trypanosoma cruzi Y trypamastigotes. The class given is functional.
Data set [8] has as its system Trypanosoma cruzi. As to the kind of experiment: Trypanopcidal activity against Trypanosoma cruzi Y epimastigotes after 48 hrs by Neubauer chamber or MTS dye based assay. The data set is classed as functional, organism-based. In outline: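 Y-strain epimastigotes, 10^7 cells/well in BHT (pH 7, 10% FCS, hemin), were exposed to 0–100 µM compound at 28 °C for 48 h. Growth was counted in a Neubauer chamber or by MTS. IC50 is 50% viability relative to untreated control, by nonlinear regression; at least triplicate, three independent assays.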

Data set [9] deals with T1, Putative amino acid permease/transporter. In words: Inhibition of Trypanosoma cruzi Y trypamastigotes PAT assessed as reduction in [3H]--spermidine uptake after 10 mins by liquid scintillation counting method. In outline:
(§3)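 Trypomastigotes came from infected VERO cells. 10^7 washed parasites in PBS-2% glucose were given [3H]-putrescine or [3H]-spermidine (0.4 µCi) plus inhibitor for 10 min at 28 °C or 37 °C. The reaction was stopped with ice-cold PBS-glucose, washed and scintillation counted. Background was taken with a 100-fold molar substrate excess. IC50 came from logistic dose-response fit.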

A further data set has as its system Vero. As to the kind of experiment: Cytotoxicity against African green monkey Vero cells assessed as reduction in cell viability after 24 hrs by crystal violet staining based assay. The settings on record: Chlorocebus sabaeus. Put shortly: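 VERO cells (MEM, 10% heat-inactivated FCS, 37 °C, 5% CO2) were seeded at 10^4 cells/well and treated 24 h with compound at 0–50 µM; PBS served as negative control. Cells were fixed 15 min, stained with 0.5% crystal violet, and absorbance read at 570 nm. IC50 was from nonlinear regression.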

The subject of data set [10] is Trypanosoma cruzi. As to the kind of experiment: Potentiation of benznidazole-induced trypanopcidal activity against Trypanosoma cruzi Y epimastigotes at 20 uM after 48 hrs by Neubauer chamber or MTS dye based assay. The class given is functional. In outline: as §1
For data set [11], the target named is T1, Putative amino acid permease/transporter. As to the kind of experiment: Inhibition of Trypanosoma cruzi Y epimastigotes PAT assessed as reduction in [3H]-putrescine uptake after 10 mins by liquid scintillation counting method. In outline: as §2
For another data set, the system named is HL-60. As to the kind of experiment: Cytotoxicity against human HL60 cells. The data set is classed as cell-based.
The target in data set [12] is T1, Putative amino acid permease/transporter. In words: Inhibition of Trypanosoma cruzi Y trypamastigotes PAT assessed as reduction in [3H]-putrescine uptake after 10 mins by liquid scintillation counting method. In outline:
as §3

For data set [13], the system named is Trypanosoma cruzi. As to the kind of experiment: Trypanopcidal activity against Trypanosoma cruzi Y trypamastigotes after 24 hrs by Neubauer chamber or MTS dye based assay. The class given is functional, organism-based. In outline: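 Culture-derived trypomastigotes, 10^6 cells/mL, were held at 37 °C for 24 h with compound at 0–2.5 µM. Motility was checked microscopically, and viability was counted by Neubauer chamber or MTS against untreated controls. IC50 was from logistic nonlinear regression.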

A short description of data set [14]: Selectivity index, ratio of IC50 for cytotoxicity against African green monkey Vero cells to IC50 for trypanopcidal activity against Trypanosoma cruzi Y trypamastigotes. The class given is toxicity, cell-based. Conditions: read-out: Ratio IC50.
Data set [15] deals with T2, Putative amino acid permease/transporter (Trypanosoma cruzi). As to the kind of experiment: Inhibition of Trypanosoma cruzi Y epimastigotes PAT assessed as reduction in [3H]-putrescine uptake up to 30 uM after 10 mins by liquid scintillation counting method. Put shortly:
as §2

Another data set relates to Leishmania amazonensis. In words: Antiparasitic activity against Leishmania amazonensis MHOM/Br/75/Josefa promastigotes by light microscopic method. The class given is functional, organism-based.

Structures are written as SMILES. The source made the active and inactive calls. The calls are words filed in the database; no cut-off is given here.

Consider `Cl.Cl.NCCCCNCc1c2ccccc2cc2ccccc12`, for which the “fold change (FC)” value in the data set with Trypanosoma cruzi [1] stood at 6.2; in the data set on Trypanosoma cruzi [2], 11.2; in the data set on Trypanosoma cruzi [5] it was 1.5; with Trypanosoma cruzi [10], 1.9. For the same compound, the IC50 with Trypanosoma cruzi [3] was determined as 0.52 µM; in [4], 8.78 µM; with Trypanosoma cruzi [8] it was 17 µM; in [9], 4.86 µM; with Vero it was 5.86 µM; in data set [11] it was 5.02 µM. The results for the IC50 (with HL-60; in data set [12]; with Trypanosoma cruzi [13]) were 20 µM, 4.94 µM and 0.46 µM, respectively. The inhibition result in [6] and in data set [15] was “Active” in each case. In the data set with Trypanosoma cruzi [7], the “Ratio IC50” value is 37. The selectivity ratio in data set [14] was determined as 12.7.

As to `NCCC(=O)CN`, the IC50 in the data set on Leishmania amazonensis is 144 µM.

Take `NCCCCNCCCCNCc1c2ccccc2cc2ccccc12`: the IC50 in data set [4] is 13.3 µM; in data set [11], 3.98 µM. For the same compound, the inhibition result in data set [6] and in data set [15] was “Active” throughout.

For the compound `CCCCCCCCCCCCCCCC(=O)NCCCCC(N)C(=O)NCCCNCCCCNCCCN` (centres undefined), the IC50 in [11] worked out at 2.43 µM. For the same compound, in data set [15], the inhibition entry was “Active”.

As a reminder, the IC50 is the concentration at which inhibition is half-maximal.

Source of the values: ChEMBL document CHEMBL4145527, “Targeting polyamine transport in Trypanosoma cruzi” (Eur J Med Chem, 2018).
